Measurements reported in publication PMC6331054 (Bioorganic & medicinal chemistry, 2018).
pIC50, pKi: −log10 of the molar value.

Experiments:
[1] = Stability of DAR on storage and under assay conditions; assay type: physicochemical
[2] = target: T1, RALDH2 activity (ATRA synthesis) in living intact chick choroids (Gallus gallus, UniProt O93344); experiment: RALDH2 activity after incubation of living, intact choroids in organ culture; assay type: cell-based; details: organ culture 24 hrs
T1 sequence (O93344 1-518): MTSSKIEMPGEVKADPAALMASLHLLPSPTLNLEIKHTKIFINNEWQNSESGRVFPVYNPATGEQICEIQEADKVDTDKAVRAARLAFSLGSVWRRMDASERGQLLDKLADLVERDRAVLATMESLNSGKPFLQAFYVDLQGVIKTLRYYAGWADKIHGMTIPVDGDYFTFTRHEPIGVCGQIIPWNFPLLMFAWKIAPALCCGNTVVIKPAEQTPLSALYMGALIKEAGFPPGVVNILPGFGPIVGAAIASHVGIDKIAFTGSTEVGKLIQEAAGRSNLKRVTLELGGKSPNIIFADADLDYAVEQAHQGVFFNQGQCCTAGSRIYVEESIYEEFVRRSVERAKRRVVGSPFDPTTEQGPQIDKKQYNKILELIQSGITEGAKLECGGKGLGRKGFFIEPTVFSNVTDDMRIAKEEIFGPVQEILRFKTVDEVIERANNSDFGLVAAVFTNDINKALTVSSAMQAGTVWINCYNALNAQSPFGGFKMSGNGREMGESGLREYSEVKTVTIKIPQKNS
How it was run: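 Choroids from 4-day recovering or contralateral control eyes of male White Leghorn chicks (8 mm posterior punch) were cultured one per well in N2 medium with test compound (methods: 0.01–5 μM; legend: 0.01–10 μM) or DMSO for 24 hrs at 37°C, 5% CO2. Cytosol (100,000g, 1 hr) was incubated with NAD+ and 25 μM all-trans-retinaldehyde for 30 min at 37°C, with methanol stop and HPLC quantification of ATRA.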

[3] = target: T2, recombinant human mitochondrial ALDH2 (hALDH2) (Homo sapiens, UniProt P05091); assay type: biochemical; details: read-out: KI (Morrison); Morrison equation; ALDH2 4.43 μM
T2 sequence (P05091 18-517): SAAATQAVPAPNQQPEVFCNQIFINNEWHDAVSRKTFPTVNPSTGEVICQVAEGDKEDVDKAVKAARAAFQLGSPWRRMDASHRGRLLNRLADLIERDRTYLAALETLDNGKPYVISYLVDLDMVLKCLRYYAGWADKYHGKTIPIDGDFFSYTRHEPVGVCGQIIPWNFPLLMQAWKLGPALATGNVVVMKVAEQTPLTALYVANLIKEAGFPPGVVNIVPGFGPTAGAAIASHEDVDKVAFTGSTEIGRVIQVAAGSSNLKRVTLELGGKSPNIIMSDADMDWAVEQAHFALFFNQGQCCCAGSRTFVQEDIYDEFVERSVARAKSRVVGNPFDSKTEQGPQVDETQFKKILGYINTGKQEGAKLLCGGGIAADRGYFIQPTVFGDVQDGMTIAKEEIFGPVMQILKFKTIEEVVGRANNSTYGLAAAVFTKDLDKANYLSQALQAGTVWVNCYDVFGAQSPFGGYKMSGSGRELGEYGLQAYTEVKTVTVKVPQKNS
How it was run: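 Cobalt-purified recombinant hALDH2 (4.5 μM in Hepes pH 8.5/KCl/EDTA dialysis buffer plus 1 mM TCEP) in 20 mM Hepes pH 8.3, 150 mM KCl, 1 mM EDTA, 2 mM DTT, 5 mM propionaldehyde, 25°C. Pre-incubation 20 min–1 hr with test compound (1–100 μM final) or DMSO; NAD+ (5 mM final) started reaction; NADH at 340 nm for 5 min. KI by Morrison equation; triplicates, 3–5 experiments.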

[4] = target: T3, recombinant chicken RALDH2 (Gallus gallus, UniProt O93344); experiment: Fluorescence-based NADH assay of RALDH activity with retinaldehyde as substrate; assay type: biochemical
T3 sequence (O93344 1-518): T1 sequence (O93344 1-518)

[5] = target: T4, RALDH2 activity in chick choroid cytosol fractions (Gallus gallus, UniProt O93344); assay type: biochemical
T4 sequence (O93344 1-518): T1 sequence (O93344 1-518)
How it was run: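 Choroidal cytosol from control and 4-day recovering chick eyes was pre-incubated 20 min at 37°C with test compound (0–6 μM) or DMSO. Reaction was started with NAD+ (4 mM) and all-trans-retinaldehyde (25 μM), run 30 min at 37°C under dim red light, stopped with ice and methanol. ATRA was quantified by HPLC.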

SMILES	light stability ([1]; ambient light)	stability under assay conditions ([1]; dark, 25°C and 37°C)	storage stability ([1]; stored in the dark and at −80°)	effect on ATRA synthesis in living, intact choroids from control eyes [2]	pKi [3]	Protection of RALDH2 activity by all-trans-retinaldehyde in the pre-incubation ([4]; 250 nM DAR + 250 μM RAL)	RALDH2 activity at enzyme concentrations below the DAR concentration ([4]; DAR 150 nM, RALDH2 46 – 91 nM)	pIC50 [5]	inhibition of RALDH2 activity in control choroid lysates ([5]; 0.10 – 6 μM DAR, 20 min pre-incubation at 37°C, control eyes, vs vehicle)
CC1=C(/C=C/C(C)=C/C=C/C(C)=C/C(=O)C(Cl)Cl)C(C)(C)CCC1 [DAR, (3E,5E,7E,9E)-1,1-dichloro-4,8-dimethyl-10-(2,6,6-trimethylcyclohex-1-en-1-yl)deca-3,5,7,9-tetraen-2-one]	prone to photoisomerization	at least three days	at least three months	no significant effect	< 4.00	No protection	completely inhibited	7.68	92 – 99%
O=C(NCCCCCCCCNC(=O)C(Cl)Cl)C(Cl)Cl [WIN 18446, reference compound]	–	–	–	no significant effect	–	–	–	–	–
